Test results taken from ChEMBL document CHEMBL1275351, “Novel spirotetracyclic zwitterionic dual H(1)/5-HT(2A) receptor antagonists for the treatment of sleep disorders” (J Med Chem, 2010).

Assays:
[1] = target: Histamine H1 receptor (Homo sapiens, UniProt P35367); test: Antagonist activity against human histamine H1 receptor expressed in CHO cells by FLIPR assay; assay type: functional, cell-based
[2] = target: 5-hydroxytryptamine receptor 2B (Homo sapiens, UniProt P41595); test: Antagonist activity at human 5HT2B receptor expressed in human SH-SY5Y cells by FLIPR assay
[3] = target: T1, 5-hydroxytryptamine receptor 2C (Homo sapiens, UniProt P28335); test: Antagonist activity at human 5HT2C receptor expressed in human SH-SY5Y cells by FLIPR assay; assay type: functional, cell-based
T1 sequence (P28335 whole entry): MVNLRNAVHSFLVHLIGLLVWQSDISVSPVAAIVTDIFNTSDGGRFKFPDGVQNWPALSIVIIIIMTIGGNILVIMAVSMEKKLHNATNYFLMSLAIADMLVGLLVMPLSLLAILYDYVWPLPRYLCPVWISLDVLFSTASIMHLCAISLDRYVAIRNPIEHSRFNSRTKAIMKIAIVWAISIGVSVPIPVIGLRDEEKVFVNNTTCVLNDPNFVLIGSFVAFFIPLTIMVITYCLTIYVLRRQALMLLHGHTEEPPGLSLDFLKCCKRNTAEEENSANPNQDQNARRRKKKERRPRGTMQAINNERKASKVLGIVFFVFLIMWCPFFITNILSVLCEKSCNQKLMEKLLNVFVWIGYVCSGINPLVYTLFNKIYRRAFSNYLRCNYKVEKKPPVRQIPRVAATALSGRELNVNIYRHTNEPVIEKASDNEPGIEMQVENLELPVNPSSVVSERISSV

[4] = target: Voltage-gated inwardly rectifying potassium channel KCNH2 (Homo sapiens, UniProt Q12809); test: Displacement of [3H]dofetilide from human ERG by scintillation proximity assay
[5] = target: Histamine H1 receptor (Rattus norvegicus, UniProt P31390); test: Displacement of [3H]pyrilamine from histamine H1 receptor in Sprague-Dawley rat cortical membrane by liquid scintillation counting
In short: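 Cerebral cortex membranes from male Sprague-Dawley rats (200-250 g), 150 μg/well. Incubated with 0.6 nM [3H]pyrilamine in 50 mM HEPES, pH 7.4, for 2 h at room temperature. Filtered on PEI-soaked GF/B and counted by scintillation. Nonspecific binding with 10 μM cetirizine. Ki by Cheng-Prusoff; mean of two experiments in duplicate.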

[6] = target: Cytochrome P450 2C9 (Homo sapiens, UniProt P11712); test: Inhibition of human CYP2C9 transfected in bactosome expression system by spectrofluorimetry; assay type: ADME
In short: (§1)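 Recombinant human CYP Bactosomes (0.1 mg/mL) in 50 mM phosphate buffer, pH 7.4. Compound at 0.1-10 μM was preincubated with fluorogenic substrate for 10 min at 37 °C, and the reaction was started with an NADPH regenerating system. Metabolite fluorescence was followed for 10 min. Substrates: 1A2 ethoxyresorufin 0.5 μM; 2C9 FCA 50 μM; 2C19 BMC 10 μM; 2D6 MMC 10 μM; 3A4 DEF 1 μM or 7-BQ 25 μM. Run in triplicate.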

[7] = target: Cytochrome P450 2C19 (Homo sapiens, UniProt P33261); test: Inhibition of human CYP2C19 transfected in bactosome expression system by spectrofluorimetry; assay type: ADME; in short: as §1
[8] = target: Cytochrome P450 3A4 (Homo sapiens, UniProt P08684); test: Inhibition of human CYP3A4 transfected in bactosome expression system by spectrofluorimetry; assay type: ADME; in short: as §1
[9] = Fraction unbound in rat brain; assay type: ADME, tissue-based
[10] = Fraction unbound in rat blood; assay type: ADME, tissue-based
[11] = test system: Rattus norvegicus; test: Hypnotic activity in Sprague-Dawley rat assessed as total sleep time at 1 mg/kg, po administered during active phase; assay type: functional
In short: (§2)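 Male Sprague-Dawley rats (275-300 g) carried implanted telemetric EEG/EMG transmitters and were used 3 weeks after surgery. Oral dosing (2 mL/kg) was given 6 h after lights off (CT18) in a randomized crossover versus vehicle. Recording ran for 5 h in 10 s epochs scored by FFT. n = 8, mean ± SEM; one-way ANOVA with Dunnett's test.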

[12] = test system: Rattus norvegicus; test: Hypnotic activity in Sprague-Dawley rat assessed as total sleep time at 3 mg/kg, po administered during active phase; assay type: functional; in short: as §2
[13] = test system: Rattus norvegicus; test: Hypnotic activity in Sprague-Dawley rat assessed as total sleep time at 10 mg/kg, po administered during active phase; assay type: functional; in short: as §2
[14] = test system: Rattus norvegicus; test: Hypnotic activity in Sprague-Dawley rat assessed as non-rapid eye movement latency period at 1 mg/kg, po administered during active phase; assay type: functional; in short: as §2
[15] = test system: Rattus norvegicus; test: Hypnotic activity in Sprague-Dawley rat assessed as non-rapid eye movement latency period at 3 mg/kg, po administered during active phase; assay type: functional; in short: as §2
[16] = test system: Rattus norvegicus; test: Hypnotic activity in Sprague-Dawley rat assessed as non-rapid eye movement latency period at 10 mg/kg, po administered during active phase; assay type: functional; in short: as §2
[17] = test system: Rattus norvegicus; test: Hypnotic activity in Sprague-Dawley rat assessed as non-rapid eye movement sleep at 1 mg/kg, po administered during active phase; assay type: functional; in short: as §2
[18] = test system: Rattus norvegicus; test: Hypnotic activity in Sprague-Dawley rat assessed as non-rapid eye movement sleep at 3 mg/kg, po administered during active phase; assay type: functional; in short: as §2
[19] = test system: Rattus norvegicus; test: Hypnotic activity in Sprague-Dawley rat assessed as non-rapid eye movement sleep at 10 mg/kg, po administered during active phase; assay type: functional; in short: as §2
[20] = test system: Rattus norvegicus; test: Hypnotic activity in Sprague-Dawley rat assessed as rapid eye movement latency period at 1 mg/kg, po administered during active phase; assay type: functional; in short: as §2
[21] = test system: Rattus norvegicus; test: Hypnotic activity in Sprague-Dawley rat assessed as rapid eye movement latency period at 3 mg/kg, po administered during active phase; assay type: functional; in short: as §2
[22] = test system: Rattus norvegicus; test: Hypnotic activity in Sprague-Dawley rat assessed as rapid eye movement latency period at 10 mg/kg, po administered during active phase; assay type: functional; in short: as §2
[23] = test system: Rattus norvegicus; test: Hypnotic activity in Sprague-Dawley rat assessed as rapid eye movement sleep at 1 mg/kg, po administered during active phase; assay type: functional; in short: as §2
[24] = test system: Rattus norvegicus; test: Hypnotic activity in Sprague-Dawley rat assessed as rapid eye movement sleep at 3 mg/kg, po administered during active phase; assay type: functional; in short: as §2
[25] = test system: Rattus norvegicus; test: Hypnotic activity in Sprague-Dawley rat assessed as rapid eye movement sleep at 10 mg/kg, po administered during active phase; assay type: functional; in short: as §2

Chain of Histamine H1 receptor (Homo sapiens, UniProt P35367) (P35367 whole entry): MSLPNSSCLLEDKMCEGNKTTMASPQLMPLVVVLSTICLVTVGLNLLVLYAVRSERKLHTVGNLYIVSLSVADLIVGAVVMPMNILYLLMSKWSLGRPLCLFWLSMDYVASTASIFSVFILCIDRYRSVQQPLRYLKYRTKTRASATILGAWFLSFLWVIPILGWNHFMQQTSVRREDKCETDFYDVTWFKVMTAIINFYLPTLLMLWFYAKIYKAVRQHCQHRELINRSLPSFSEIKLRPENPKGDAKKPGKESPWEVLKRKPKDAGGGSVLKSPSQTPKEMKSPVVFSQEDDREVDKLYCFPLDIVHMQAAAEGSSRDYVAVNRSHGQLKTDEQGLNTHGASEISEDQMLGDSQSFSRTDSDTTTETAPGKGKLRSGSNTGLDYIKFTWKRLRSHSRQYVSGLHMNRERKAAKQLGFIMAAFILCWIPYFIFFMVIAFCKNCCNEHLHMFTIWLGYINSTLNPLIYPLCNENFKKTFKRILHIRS
Chain of Cytochrome P450 2C19 (P33261 whole entry): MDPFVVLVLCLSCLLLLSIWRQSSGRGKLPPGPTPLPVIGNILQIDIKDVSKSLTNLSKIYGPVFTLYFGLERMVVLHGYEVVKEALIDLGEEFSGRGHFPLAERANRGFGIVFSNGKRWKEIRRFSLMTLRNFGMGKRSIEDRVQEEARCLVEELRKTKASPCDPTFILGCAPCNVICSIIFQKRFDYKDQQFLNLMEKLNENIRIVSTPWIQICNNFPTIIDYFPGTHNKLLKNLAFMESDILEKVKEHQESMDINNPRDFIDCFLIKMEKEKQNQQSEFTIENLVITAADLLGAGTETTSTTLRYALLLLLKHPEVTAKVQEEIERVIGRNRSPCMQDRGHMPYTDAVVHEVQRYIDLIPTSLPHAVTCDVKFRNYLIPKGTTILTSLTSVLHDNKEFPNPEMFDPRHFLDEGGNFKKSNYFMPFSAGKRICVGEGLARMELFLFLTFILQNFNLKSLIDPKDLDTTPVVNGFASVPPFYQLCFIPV
Chain of Cytochrome P450 3A4 (P08684 whole entry): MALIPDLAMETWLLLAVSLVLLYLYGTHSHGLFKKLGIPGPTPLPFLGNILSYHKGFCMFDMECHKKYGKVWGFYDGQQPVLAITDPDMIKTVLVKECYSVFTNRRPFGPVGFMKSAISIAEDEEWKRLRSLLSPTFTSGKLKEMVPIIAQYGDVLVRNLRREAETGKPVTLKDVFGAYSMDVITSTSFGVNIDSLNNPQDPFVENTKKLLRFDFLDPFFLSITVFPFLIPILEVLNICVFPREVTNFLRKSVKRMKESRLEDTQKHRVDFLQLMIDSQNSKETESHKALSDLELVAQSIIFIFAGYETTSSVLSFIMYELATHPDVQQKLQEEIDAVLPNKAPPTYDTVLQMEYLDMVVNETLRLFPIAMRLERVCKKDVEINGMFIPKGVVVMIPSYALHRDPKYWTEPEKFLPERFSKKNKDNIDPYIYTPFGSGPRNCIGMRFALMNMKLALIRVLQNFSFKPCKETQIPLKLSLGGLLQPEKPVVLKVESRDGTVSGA
Chain of Cytochrome P450 2C9 (P11712 whole entry): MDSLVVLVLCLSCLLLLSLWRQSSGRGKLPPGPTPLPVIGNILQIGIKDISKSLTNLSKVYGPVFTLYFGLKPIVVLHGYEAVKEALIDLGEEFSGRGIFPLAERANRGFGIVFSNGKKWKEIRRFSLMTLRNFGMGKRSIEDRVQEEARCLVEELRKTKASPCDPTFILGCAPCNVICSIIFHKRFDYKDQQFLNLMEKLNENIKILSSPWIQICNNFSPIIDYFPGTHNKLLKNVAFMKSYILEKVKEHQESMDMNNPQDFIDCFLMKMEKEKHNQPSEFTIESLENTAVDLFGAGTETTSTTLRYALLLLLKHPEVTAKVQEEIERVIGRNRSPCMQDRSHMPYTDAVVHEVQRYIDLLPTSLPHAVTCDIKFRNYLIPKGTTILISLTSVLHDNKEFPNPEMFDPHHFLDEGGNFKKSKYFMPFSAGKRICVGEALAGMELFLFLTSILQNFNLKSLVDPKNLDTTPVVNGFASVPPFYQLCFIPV
Chain of 5-hydroxytryptamine receptor 2B (P41595 whole entry): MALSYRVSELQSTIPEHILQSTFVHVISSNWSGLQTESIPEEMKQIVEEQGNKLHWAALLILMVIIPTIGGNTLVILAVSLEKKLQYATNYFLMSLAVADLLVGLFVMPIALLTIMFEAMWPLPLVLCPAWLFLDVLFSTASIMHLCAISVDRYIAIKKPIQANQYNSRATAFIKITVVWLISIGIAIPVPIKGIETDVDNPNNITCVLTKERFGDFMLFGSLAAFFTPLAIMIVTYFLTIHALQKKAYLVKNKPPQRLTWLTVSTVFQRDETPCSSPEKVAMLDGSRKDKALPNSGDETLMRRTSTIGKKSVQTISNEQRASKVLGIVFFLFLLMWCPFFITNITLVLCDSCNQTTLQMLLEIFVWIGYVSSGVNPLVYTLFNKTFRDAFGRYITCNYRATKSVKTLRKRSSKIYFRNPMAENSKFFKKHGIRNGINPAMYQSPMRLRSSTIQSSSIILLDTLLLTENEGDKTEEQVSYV
Chain of Histamine H1 receptor (Rattus norvegicus, UniProt P31390) (P31390 whole entry): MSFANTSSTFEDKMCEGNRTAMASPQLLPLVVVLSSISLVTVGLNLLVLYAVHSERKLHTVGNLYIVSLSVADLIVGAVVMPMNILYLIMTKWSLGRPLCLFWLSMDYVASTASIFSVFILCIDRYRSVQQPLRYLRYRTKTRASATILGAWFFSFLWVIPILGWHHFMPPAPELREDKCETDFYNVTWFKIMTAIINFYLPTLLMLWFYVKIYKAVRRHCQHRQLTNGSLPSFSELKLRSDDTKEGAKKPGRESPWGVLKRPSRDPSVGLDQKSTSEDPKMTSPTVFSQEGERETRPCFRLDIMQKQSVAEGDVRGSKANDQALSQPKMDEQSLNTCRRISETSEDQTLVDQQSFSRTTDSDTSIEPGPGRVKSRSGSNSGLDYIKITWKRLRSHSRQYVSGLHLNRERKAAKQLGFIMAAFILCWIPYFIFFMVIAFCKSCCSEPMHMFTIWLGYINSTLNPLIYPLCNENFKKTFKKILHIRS
Chain of Voltage-gated inwardly rectifying potassium channel KCNH2 (Q12809 whole entry): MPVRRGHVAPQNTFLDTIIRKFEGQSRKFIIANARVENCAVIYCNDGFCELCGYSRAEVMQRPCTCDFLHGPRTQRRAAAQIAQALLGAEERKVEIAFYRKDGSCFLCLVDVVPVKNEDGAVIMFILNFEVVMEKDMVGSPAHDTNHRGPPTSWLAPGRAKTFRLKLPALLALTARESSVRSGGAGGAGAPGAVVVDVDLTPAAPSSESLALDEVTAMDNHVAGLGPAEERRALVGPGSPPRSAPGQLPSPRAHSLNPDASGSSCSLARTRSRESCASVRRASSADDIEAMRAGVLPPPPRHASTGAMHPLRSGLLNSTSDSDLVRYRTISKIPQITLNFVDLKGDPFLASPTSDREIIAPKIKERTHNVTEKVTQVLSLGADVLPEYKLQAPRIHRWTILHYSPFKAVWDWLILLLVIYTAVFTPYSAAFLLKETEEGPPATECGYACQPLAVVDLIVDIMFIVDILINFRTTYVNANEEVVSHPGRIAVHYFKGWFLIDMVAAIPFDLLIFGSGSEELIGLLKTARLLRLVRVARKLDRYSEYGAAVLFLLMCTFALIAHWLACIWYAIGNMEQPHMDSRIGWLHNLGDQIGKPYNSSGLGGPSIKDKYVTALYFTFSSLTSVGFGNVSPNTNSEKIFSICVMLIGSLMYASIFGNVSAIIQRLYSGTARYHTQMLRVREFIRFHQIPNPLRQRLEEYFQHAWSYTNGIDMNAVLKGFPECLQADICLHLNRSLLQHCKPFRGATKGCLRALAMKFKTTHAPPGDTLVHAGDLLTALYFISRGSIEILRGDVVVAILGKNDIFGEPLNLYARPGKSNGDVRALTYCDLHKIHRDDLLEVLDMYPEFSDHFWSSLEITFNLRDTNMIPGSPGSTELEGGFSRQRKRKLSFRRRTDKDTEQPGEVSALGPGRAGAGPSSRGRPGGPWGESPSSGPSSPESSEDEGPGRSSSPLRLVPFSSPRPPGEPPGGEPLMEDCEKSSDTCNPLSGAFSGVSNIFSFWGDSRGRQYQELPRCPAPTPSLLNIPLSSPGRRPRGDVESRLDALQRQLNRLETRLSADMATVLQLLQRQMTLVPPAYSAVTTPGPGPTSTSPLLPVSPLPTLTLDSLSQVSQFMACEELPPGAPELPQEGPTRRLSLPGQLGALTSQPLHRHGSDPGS

| SMILES | Ki [1] [nM] | Ki [2] [nM] | Ki [3] [nM] | IC50 [4] [nM] | Ki [5] [nM] | IC50 [6] [nM] | IC50 [7] [nM] | IC50 [8] [nM] | fraction unbound [9] | fraction unbound [10] | Time [11] [min] | Time [12] [min] | Time [13] [min] | Time [14] [min] | Time [15] [min] | Time [16] [min] | Time [17] [min] | Time [18] [min] | Time [19] [min] | Time [20] [min] | further results |
| --- | --- | --- | --- | --- | --- | --- | --- | --- | --- | --- | --- | --- | --- | --- | --- | --- | --- | --- | --- | --- | --- |
| O=C(O)C1CN(C2CC[C@]3(Cc4ccccc4Cc4ccccc43)C2)C1 (stereo not given in full) | 6.31 | 79.4 | 6.31 | > 50100 | 5.62 | > 10000 | > 10000 | > 10000 | 0.032 | 0.12 | 98.1 | 134.7 | 145.2 | 58.1 | 51.6 | 33.5 | 87.4 | 118.6 | 130.5 | 77.8 | Time [21]: 81.6 min; Time [22]: 64.5 min; Time [23]: 10.7 min; Time [24]: 16.1 min; Time [25]: 14.6 min |
| O=C(O)C1CN(C2CCC3(Cc4ccccc4Oc4ccccc43)C2)C1 (stereo not given) | 50.1 | 794 | 31.6 | > 50100 | 14.1 | > 10000 | > 10000 | > 10000 | 0.04 | 0.171 | 120.7 | 138.3 | 155.7 | 37.8 | 37.9 | 31.5 | 107.3 | 123.2 | 139.5 | 67 | Time [21]: 77.7 min; Time [22]: 63.4 min; Time [23]: 13.3 min; Time [24]: 15.1 min; Time [25]: 16.2 min |
| O=C(O)C1CCN(C2CC[C@]3(Cc4ccccc4Cc4ccccc43)C2)CC1 (stereo not given in full) | 50.1 | 158 | 63.1 | > 63100 | 4.68 | > 10000 | > 10000 | > 10000 | 0.031 | 0.182 | 94.4 | 105.2 | 105.2 | 69.8 | 51.4 | 34.6 | 84.7 | 94.2 | 104 | 83.6 | Time [21]: 77.9 min; Time [22]: 83.8 min; Time [23]: 9.7 min; Time [24]: 11 min; Time [25]: 12.6 min |
